Measured values reported in ChEMBL document CHEMBL1148339, “Synthesis, structure-activity relationships, and drug resistance of beta-d-3'-fluoro-2',3'-unsaturated nucleosides as anti-HIV Agents” (J Med Chem, 2004).

Experiments:
[1] = test system: CCRF-CEM; assay: Cytotoxicity against T-lymphoblastoid cell line (CEM); assay type: functional, cell-based; details: Homo sapiens
How it was run: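 CEM T-lymphoblastoid cells in log phase, seeded 2.5 × 10³ cells/well with 10-fold serial dilutions of compound, 4 days at 37 °C in humidified 5% CO₂/air.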

[2] = test system: Human immunodeficiency virus 1; assay: Effective concentration against HIV-1 in human peripheral blood mononuclear cells (PBMC); assay type: functional, organism-based
How it was run: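 PBM cells infected in bulk for 1 h with HIV-1 LAI (100 TCID50/1 × 10⁷ cells, flask, or 200 TCID50/6 × 10⁵ cells/well), then cultured 5 days at 37 °C with 10-fold compound dilutions in IL-2 medium. Supernatant virus pelleted; RT activity measured with poly(rA)·oligo(dT) and [³H]TTP, 2 h 37 °C. EC50/EC90 by median effect method.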

[3] = Cytotoxicity against human peripheral blood mononuclear cells (PBMC); assay type: functional, cell-based
How it was run: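 Uninfected PHA-stimulated human PBM cells from seronegative donors (Ficoll–Hypaque), 5 × 10⁴ cells/well, 10-fold serial compound dilutions, 5 days at 37 °C in 5% CO₂/air. MTT assay read at 570 nm; IC50 by median effect method.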

[4] = test system: Vero; assay: Cytotoxicity against vero cell line; assay type: functional, cell-based; details: Chlorocebus sabaeus
How it was run: (§1)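 Log-phase Vero (African green monkey kidney) cells seeded 5 × 10³ cells/well with 10-fold serial compound dilutions, cultured 3 days at 37 °C, humidified 5% CO₂/air.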

[5] = test system: adenosine deaminase (ADA); assay: Ability to get deaminated by adenosine deaminase (ADA); Expressed as t1/2; assay type: ADME, Bos taurus; details: cattle
How it was run: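 Calf intestinal mucosa adenosine deaminase, 0.15 units, in phosphate buffer pH 7.4 at 25 °C; substrate at 20 μM. Deamination followed by UV absorbance at 265 nm, with substrate concentration derived from absorbance change over time to give half-life.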

[6] = t1/2 (half life) period was determined; No decomposition observed up to 7 days; assay type: ADME; details: 168 h
[7] = test system: Human immunodeficiency virus 1; assay: Effective concentration against M184V HIV-1 virus in human peripheral blood mononuclear cells
[8] = test system: Human immunodeficiency virus 1; assay: Effective concentration against Wild Type HIV-1 virus in human peripheral blood mononuclear cells
[9] = test system: Vero; assay: Cytotoxicity against Vero cell line; assay type: functional, cell-based; details: Chlorocebus sabaeus; how it was run: as §1
[10] = t1/2 (half life) period was determined; assay type: ADME

Row | Structure (SMILES) | IC50 [1] [µM] | EC50 [2] [µM] | IC50 [3] [µM] | IC50 [4] [µM] | further results
1 | Nc1ncnc2c1ncn2[C@@H]1C=C(F)[C@H](CO)O1 | > 100 | > 100 | > 100 | > 100 | –
2 | Nc1ncnc2c1ncn2[C@H]1C=C(F)[C@@H](CO)O1 | > 100 | 6.55 | > 100 | > 100 | half-life [5]: 56 min
3 | Nc1nc(=O)n([C@H]2C=C(F)[C@@H](CO)O2)cc1F | > 100 | 9.29 | > 100 | > 100 | –
4 | Nc1ccn([C@@H]2O[C@H](CO)C=C2F)c(=O)n1 | – | – | – | – | T1/2 [6]: Infinity
5 | Nc1ncnc2c1ncn2[C@@H]1O[C@H](CO)C=C1F | – | – | – | – | half-life [5]: 42 min
6 | O=c1ccn(C2C=C(F)C(CO)O2)c(=O)[nH]1 (stereo not given) | > 100 | > 100 | > 100 | 82.6 | –
7 | Nc1ccn([C@@H]2C=C(F)[C@H](CO)O2)c(=O)n1 | > 100 | 0.089 | 86.9 | > 100 | EC50 [7]: 2.4 µM; EC50 [8]: 0.089 µM
8 | OC[C@H]1O[C@@H](n2cnc3c(O)ncnc32)C=C1F | 77.7 | 12.8 | > 100 | > 100 | –
9 | Cc1cn([C@H]2C=C(F)[C@@H](CO)O2)c(=O)[nH]c1=O | > 100 | > 100 | > 100 | – | IC50 [9]: > 100 µM
10 | Nc1ncnc2c1ncn2[C@@H]1O[C@H](CO)[C@@H](O)[C@H]1O [ADENOSINE] | – | – | – | – | half-life [5]: 0.5 min
11 | Cc1cn([C@H]2C[C@H](N=[N+]=[N-])[C@@H](CO)O2)c(=O)[nH]c1=O [ZIDOVUDINE] | – | – | – | – | EC50 [7]: 0.0027 µM; EC50 [8]: 0.0041 µM
12 | Nc1nc(O)c2ncn([C@H]3C=C(F)[C@@H](CO)O3)c2n1 | > 100 | 44.9 | > 100 | 75.5 | –
13 | Nc1ncnc2c1ncn2[C@H]1C=C[C@@H](CO)O1 | – | – | – | – | half-life [5]: 4460 min
14 | Nc1nc(=O)n([C@@H]2C=C(F)[C@H](CO)O2)cc1F | > 100 | 0.018 | > 100 | > 100 | –
15 | Nc1ccn([C@H]2C=C[C@@H](CO)O2)c(=O)n1 | – | 0.005 | 65 | – | half-life [10]: 1 h
16 | Nc1ccn([C@H]2C=C(F)[C@@H](CO)O2)c(=O)n1 | > 100 | 2.3 | > 100 | > 100 | half-life [10]: 48 h; EC50 [7]: 19.7 µM; EC50 [8]: 2.3 µM
